This is one part of a sample in which hits are shown more often than they occur.
T cruzi growth-1: inhibitors of T. cruzi proliferation | T. cruzi beta-gal in NIH3T3, GalScreen luminescence, 90 h | inhibition, % at 8.34 µM | 5.9% of 77,000 active | AID 624255;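 active = mean inhibition above about 93%, with at least 55% of replicates each passing it, limit read from the data, passing the limit was not always enough; inconclusive = only one of those two conditions holds; inactive = neither condition holds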
IDH1 R132H inh: inhibitors of human IDH1 R132H. O75874. IDH1 R132H reductase, diaphorase/resazurin fluorescence, 60 min. inhibition, % at 10 µM. 0.18% of 70,000 active. AID 624101; in the data active = inhibition above about 34%; inconclusive = no clear call, values can overlap the other calls; inactive = below about 11%
Target sequence (O75874 whole entry R132H): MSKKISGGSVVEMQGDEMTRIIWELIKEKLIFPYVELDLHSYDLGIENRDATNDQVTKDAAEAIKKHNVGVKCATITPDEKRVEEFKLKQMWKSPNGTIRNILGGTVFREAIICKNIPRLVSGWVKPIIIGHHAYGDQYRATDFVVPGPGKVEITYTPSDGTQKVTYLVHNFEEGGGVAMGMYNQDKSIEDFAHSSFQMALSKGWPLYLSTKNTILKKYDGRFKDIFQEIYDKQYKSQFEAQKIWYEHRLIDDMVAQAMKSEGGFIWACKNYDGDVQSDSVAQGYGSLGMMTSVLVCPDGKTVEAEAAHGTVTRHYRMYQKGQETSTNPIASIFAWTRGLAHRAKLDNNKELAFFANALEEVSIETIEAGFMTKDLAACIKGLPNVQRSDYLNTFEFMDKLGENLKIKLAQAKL
KDM4C inh: blocks human GASC-1 (KDM4C) demethylase activity | GST-KDM4C 2-372, H3K9me3 peptide, LANCE TR-FRET | Q9H3R0 | 0.15% of 96,000 active | AID 720574 | inhibition, % at 12.5 µM;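 active = mean replicate inhibition above about 25%, with at least 55% of replicates also reaching it, limit read from the data, passing the limit was not always enough; inconclusive = only one of those two conditions met; inactive = neither condition met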
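System: N-terminal GST-fused human GASC-1 (KDM4C) fragment, residues 2-372 / Amount: 10 nM GST-KDM4C in enzyme reaction / Also added: H3K9me3 peptide with Fe(II)/2OG / Times: 30 min demethylation and 1 h detection at room temperature / Signal: LANCE TR-FRET / Read-out basis: Fall in 671/618 emission ratio as inhibition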
T cruzi growth-2: inhibitors of T. cruzi proliferation; shares compounds with T cruzi growth-1; T. cruzi beta-gal in NIH3T3, GalScreen luminescence, 90 h; inhibition, % at 8.35 µM; 72% of 5,600 active; AID 651739;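 active = mean replicate inhibition above about 95% and at least 55% of replicates individually reaching it, limit read from the data; inconclusive = only one of the two criteria is met; inactive = neither criterion is met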
T cruzi growth-3: blocks T. cruzi growth in NIH3T3 host cells; shares compounds with T cruzi growth-1; T. cruzi beta-gal in NIH3T3, GalScreen luminescence, 90 h; inhibition, % at 2.09 µM; 21% of 5,600 active;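 active = mean inhibition above about 95%, with at least 55% of replicates also reaching it, limit read from the data; inconclusive = meets just one of the two conditions; inactive = meets neither condition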
3T3 cytotox: kills mouse NIH/3T3 fibroblasts | shares compounds with T cruzi growth-1 | NIH/3T3 viability, CellTiter-Glo ATP luminescence, 90 h | cytotoxicity (signal decrease), % at 8.35 µM | 14% of 5,600 active;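 active = mean signal decrease across replicates above about 35% based on untreated-well scatter, with enough replicates individually passing, limit read from the data; inconclusive = no rule stated though some were filed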
NIH3T3 tox 2: kills mouse NIH/3T3 fibroblasts. 56% of 5,600 active. inhibition, % at 24.9 µM. NIH/3T3 viability, CellTiter-Glo ATP luminescence, 90 h. shares compounds with T cruzi growth-1;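 active = mean loss of cell viability signal at or above a set limit, and enough replicates individually reaching it; inconclusive = meets only the mean limit or only the replicate share; inactive = meets neither condition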
Hits are given with their value; - = inactive; ? = inconclusive; . = no result shown.

SMILES | T cruzi growth-1 | IDH1 R132H inh | KDM4C inh | T cruzi growth-2 | T cruzi growth-3 | 3T3 cytotox | NIH3T3 tox 2
C[C@H](CO)N1C[C@H](C)[C@@H](CN(C)Cc2ccc(C(=O)O)cc2)Oc2ncc(C#CCN(C)C)cc2C1=O | - | - | - | . | . | . | .
O=C(N[C@@H]1CC[C@@H](CCNS(=O)(=O)Cc2ccccc2)O[C@@H]1CO)c1ccc2c(c1)OCO2 | - | - | - | . | . | . | .
COc1ccc(S(=O)(=O)N(C)C[C@@H]2Oc3ncc(-c4cccc(C(F)(F)F)c4)cc3C(=O)N([C@H](C)CO)C[C@@H]2C)cc1 | 106 | - | - | 107 | - | - | 49
CCCN(C)C[C@@H]1Oc2cc(C#Cc3ccccc3OC)ccc2S(=O)(=O)N([C@@H](C)CO)C[C@@H]1C | - | - | - | . | . | . | .
Cc1nn(C(=O)Cn2nc([N+](=O)[O-])cc2C)c(C)c1Cl | . | - | . | . | . | . | .
COc1ccc(-c2cnc3c(c2)C(=O)N([C@H](C)CO)C[C@H](C)[C@@H](CN(C)C(=O)Cc2ccncc2)O3)cc1 | 112 | - | - | - | - | - | -
O=C(CC1CC1)Nc1ccc2c(c1)[C@@H]1C[C@H](CC(=O)N3CCCCC3)O[C@H](CO)[C@@H]1O2 | - | - | - | . | . | . | .
O=C(COc1ccc(I)cc1)NCc1ccco1 | . | - | . | . | . | . | .
O=C(Nc1ccccc1F)N1CCCCN2[C@@H](CO)[C@@H](c3ccc(-c4cccnc4)cc3)[C@@H]2C1 | - | . | - | . | . | . | .
O=S(=O)(Cc1ccccc1)N1CCCCN2[C@@H](CO)[C@H](c3ccc(C#Cc4ccccc4)cc3)[C@@H]2C1 | 117 | . | - | 100 | - | 51 | 106
Cc1noc(C)c1S(=O)(=O)N(C)C[C@@H]1OCCCC[C@H](C)Oc2ccc(NS(=O)(=O)c3ccc(F)cc3)cc2C(=O)N([C@H](C)CO)C[C@@H]1C | 108 | - | - | 100 | - | - | -
C[C@@H]1CCCCO[C@@H](CN(C)C(=O)Nc2cccc3ccccc23)[C@H](C)CN([C@@H](C)CO)C(=O)c2cc(NS(=O)(=O)c3ccc(Cl)cc3)ccc2O1 | 98 | . | - | 107 | 117 | - | -
COc1ccc(NC(=O)Nc2ccc3c(c2)C(=O)N([C@@H](C)CO)C[C@@H](C)[C@@H](CN(C)Cc2ccccc2)OCCCC[C@H](C)O3)cc1 | 103 | - | - | 106 | - | - | -
N#Cc1ccc(-c2ccc3c(c2)[C@@H]2[C@@H](CCN2C(=O)c2ccncc2)[C@H](CO)N3)cc1 | - | . | - | . | . | . | .
COc1cccc(S(=O)(=O)N(C)C[C@H]2Oc3ncc(C#CC(C)C)cc3C(=O)N([C@@H](C)CO)C[C@@H]2C)c1 | 114 | - | - | - | - | - | -
CCc1cnc(N2[C@H](CO)[C@@H](c3ccc(C4=CCCC4)cc3)[C@@H]2C#N)s1 | - | . | - | . | . | . | .
CCc1cnc(N2[C@@H](C#N)[C@H](c3ccc(C#CCC4CCCC4)cc3)[C@@H]2CO)s1 | 105 | . | - | 108 | ? | - | -
CCc1csc(N2[C@@H](C#N)[C@@H](c3ccc(-c4cccc(F)c4)cc3)[C@@H]2CO)n1 | 100 | . | - | ? | - | 45 | 82
C[C@H]1CCCCO[C@H](CN(C)S(=O)(=O)c2ccccc2)[C@@H](C)CN([C@@H](C)CO)C(=O)c2cc(NC(=O)Nc3ccc(C(F)(F)F)cc3)ccc2O1 | ? | - | - | 109 | 117 | - | -
CS(=O)(=O)N(CC(=O)Nc1ccc(Br)c(Cl)c1)c1cccc([N+](=O)[O-])c1 | . | - | . | . | . | . | .
C[C@@H]1CCCCO[C@@H](CN(C)CC2CCCCC2)[C@@H](C)CN([C@H](C)CO)C(=O)c2cc(NC(=O)CCC(F)(F)F)ccc2O1 | - | - | - | . | . | . | .
O=C(Cc1ccccc1)N1CC[C@H]2[C@H](CO)Nc3ccc(C#Cc4ccccc4)cc3[C@H]21 | 119 | . | - | 105 | - | - | 75
O=S(=O)(c1ccc(F)cc1)N1CCCCN2[C@@H](CO)[C@@H](c3ccc(C#CC4CC4)cc3)[C@@H]2C1 | - | . | - | . | . | . | .
O=C(CCCCC(=O)N/N=C/c1ccc(C(=O)O)cc1)NO | . | - | . | . | . | . | .
